ASAP1 GAP inh: inhibitors of human ASAP1 ArfGAP activity, primary screen, biochemical, fluorescence polarization; Arf-GAP with SH3 domain, ANK repeat and PH domain-containing protein 1 (Homo sapiens), …; ASAP1-stimulated ARF1 GTP hydrolysis, GDP FP detection; inhibition, % at 16.5 µM; hit rate 0.19% among 360,000; in the data active means inhibition above about 25%;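 further: 0% = vehicle with enzyme and substrate and 100% = no enzyme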
Target sequence (Q9ULH1 325-724 limits assumed): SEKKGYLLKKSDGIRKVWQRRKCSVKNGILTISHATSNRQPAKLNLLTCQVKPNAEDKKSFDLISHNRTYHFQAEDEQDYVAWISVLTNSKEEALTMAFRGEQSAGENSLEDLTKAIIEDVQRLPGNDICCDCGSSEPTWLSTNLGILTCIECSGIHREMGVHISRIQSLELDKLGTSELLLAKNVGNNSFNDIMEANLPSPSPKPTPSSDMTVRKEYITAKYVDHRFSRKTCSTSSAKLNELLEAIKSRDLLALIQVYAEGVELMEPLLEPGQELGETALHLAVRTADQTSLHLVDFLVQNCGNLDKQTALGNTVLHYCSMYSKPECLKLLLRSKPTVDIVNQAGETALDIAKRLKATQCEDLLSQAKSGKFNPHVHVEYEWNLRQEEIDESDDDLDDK
ARFGAP1 inh: inhibitors of rat ARFGAP1 GAP activity, primary screen, biochemical, fluorescence polarization, GDP tracer; ADP-ribosylation factor GTPase-activating protein 1 (Rattus norvegicus), Q62848; Arfgap1-stimulated ARF1 GTP hydrolysis, GDP FP detection; inhibition, % at 16.5 µM; hit rate 0.26% among 360,000;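 active means inhibition above a per-plate limit, mean inhibition of low control wells plus 3 SD, cut at about 25% in these data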;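 further: 0% = DMSO wells with enzyme and 100% = wells lacking Arfgap1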
Target sequence (Q62848 1-136 limits assumed): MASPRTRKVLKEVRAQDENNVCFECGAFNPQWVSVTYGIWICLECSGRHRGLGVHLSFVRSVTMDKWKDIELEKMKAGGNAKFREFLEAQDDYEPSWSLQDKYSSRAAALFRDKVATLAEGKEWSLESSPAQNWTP
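Assay system: purified rat His6-Arfgap1 residues 1-136 (GAP domain); Reagent: human Δ17 ARF1 bound to GTP; Dosing: 16.5 µM single point, 1.26% DMSO; Times: GTP hydrolysis reaction 2 h at 25 °C; Signal: FP, GDP Alexa 633 tracer displaced from anti-GDP antibody, 620/688 nm; Measure: % inhibition from polarization.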
bovine MsrA act: bovine MsrA enzyme activators, primary screen, biochemical, absorbance, HTS | purified bovine MsrA, absorbance read-out | activation, % at 10.6 µM | hit rate 0.3% among 360,000; in the data active means activation above about 7.5%;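 further: 0% = vehicle and 100% = reference activator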
MsrA inh: bovine MsrA enzyme inhibitors, primary screen, biochemical, absorbance, HTS | hit rate 0.75% among 360,000 | Methionine sulfoxide reductase A (Bos taurus) | inhibition, % at 15.5 µM | purified bovine MsrA, absorbance read-out;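 further: 0% = vehicle wells with enzyme and 100% = reference inhibitor wells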
MsrA conf: bovine MsrA inhibitors, retest, confirmation, biochemical, absorbance, HTS; inhibition, % at 15.5 µM; shares compounds with MsrA inh; purified bovine MsrA, absorbance read-out; AID 651822, 2012; hit rate 41% among 2,300;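 further: coupled to thioredoxin reductase with NADPH and selenocystamine and DMSO as substrate; 0% = vehicle only and 100% = full effect of reference inhibitor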
Active calls of the source: *; x = no result given. Sampled rows, rich in hits. Any-hit rate of the full collection: about 1.4%. Unless noted, no stated cut-off is given here; in the data, active means inhibition above about 4.5%; inactive means the rest.

SMILES	ASAP1 GAP inh	ARFGAP1 inh	bovine MsrA act	MsrA inh	MsrA conf
COc1cc(CNC(=O)c2cc(-c3ccc(F)cc3OC)n[nH]2)cc(OC)c1	-1	-1	-8	0	x
COc1ccc(/C=C(/NC(=O)c2ccccc2)C(=O)N/N=C/c2cccs2)cc1OC	6	5	-7	4.8*	6.0*
CO[C@H]1/C=C/O[C@@]2(C)Oc3c(C)c(O)c4c(O)c(c(C=NN5CCN(C)CC5)c(O)c4c3C2=O)NC(=O)/C(C)=C\C=C\[C@H](C)[C@H](O)[C@@H](C)[C@@H](O)[C@@H](C)[C@H](OC(C)=O)[C@@H]1C	12	0	2	2	x
C=CCN1C(c2ccccc2)=CS/C1=C(\C#N)c1nnc2n1CCCCC2	4	10	-6	4.8*	3
O=C(N/N=C/c1cccnc1)/C(=C\c1cccs1)NC(=O)c1ccccc1	12	-5	3	7.3*	4.7*
C(=C\c1ccco1)/C=N/n1cnnc1	-2	-2	-15	4.7*	5.7*
Cc1ccc(C2c3c(n[nH]c3C)C(=O)N2Cc2ccccc2)cc1 (configuration not stated)	0	-4	x	1	x
CC1(C)CC(=O)c2sc(NS(C)(=O)=O)nc2C1	-11	6	-5	6.6*	4
CCC(C(=O)OC)n1cnc2scc(-c3ccc(C)c(C)c3)c2c1=O (configuration not stated)	7	0	-2	7.5*	5.3*
CC1(C)CC(=O)C=C(Nc2ccc(S(N)(=O)=O)cc2)C1	-4	-2	-7	4.9*	3
NC(=O)Cc1nc(-c2ccc(F)cc2)cs1	-18	-10	-1	1	x
CC1(C)CC(=O)c2sc(NS(=O)(=O)c3ccccc3)nc2C1	-10	3	0	3	x
CCCn1cnc2scc(-c3ccc(C)c(C)c3)c2c1=O	-6	3	-4	8.6*	6.5*
Cc1ccc(Nc2ccc(C(F)(F)F)cc2[N+](=O)[O-])cc1	4	-16	-3	10.0*	17*
CC(C)Oc1ccc(/C=N/NC(N)=S)cc1	11	3	-3	4.8*	2
O=C(/C=C/c1ccc(O)cc1)c1ccc(NC2=C(N3CCCCC3)C(=O)c3ccccc3C2=O)cc1	23	14	1	3	x
CO[C@H]1C=CO[C@@]2(C)Oc3c(C)c(O)c4c(O)c(c(C=NN5CCN(C)CC5)c(O)c4c3C2=O)NC(=O)C(C)=CC=C[C@H](C)[C@H](O)[C@@H](C)[C@@H](O)[C@@H](C)[C@H](OC(C)=O)[C@@H]1C	-1	14	-4	5.4*	3
S=c1[nH]nc(-c2ccncc2)n1/N=C/C=C/c1ccco1	-5	-9	-5	7.1*	4.9*
Cc1oc2c(CN3CCCCC3C)c(O)ccc2c(=O)c1-c1ccc(Br)cc1 (configuration not stated)	6	13	-3	1	x
Cc1cccc(-c2n[nH]c(=S)n2/N=C/C=C/c2ccco2)c1	2	-4	-3	2	x
CC1(C)CC(=O)c2sc(NC(=O)CN3C(=O)CCC3=O)nc2C1	-19	-8	0	5.0*	2
CC1(C(=O)Nc2ccc(Cl)c(Cl)c2)CCN1C(=O)Cc1ccc(-c2ccccc2)cc1 (configuration not stated)	x	x	-3	x	x
Cc1ccc2nc(/C(C#N)=N/O)[nH]c2c1	8	4	-6	5.1*	3
CCC(C)C(=O)Nc1nc2c(s1)C(=O)CC(C)(C)C2 (configuration not stated)	6	1	-1	-1	x
O=C(N/N=C/c1cc2ccccc2nc1Cl)/C(=C/c1cccs1)NC(=O)c1ccccc1	23	8	-5	3	x
SMILES	ASAP1 GAP inh	ARFGAP1 inh	bovine MsrA act	MsrA inh	MsrA conf
CC1(C)CC(=O)c2sc(NC(=O)CN3CCOCC3)nc2C1	-5	8	-2	1	x
Cc1ccc(-n2ccc(=O)c(C(=O)Nc3ccc(S(=O)(=O)Nc4onc(C)c4C)cc3)n2)cc1	-9	7	-12	4.8*	2
NC(=O)Cc1nc(-c2ccc([N+](=O)[O-])cc2)cs1	0	7	-4	5.0*	1
O=c1c2ccccc2nc(/C=C/c2c[nH]c3ccccc23)n1CCO	0	10	-1	5.0*	3
CC1(C)CC(=O)C=C(Nc2ccc(C(=O)O)cc2)C1	15	9	-4	7.0*	3
CCC(C(=O)O)n1cnc2scc(-c3ccc(C)c(C)c3)c2c1=O (configuration not stated)	4	14	0	-1	x
c1cnn(-c2cncc(-n3cccn3)n2)c1	-7	-1	-4	14*	10*
COc1ccc(/C=C(/NC(=O)c2ccccc2)C(=O)N/N=C/c2ccc3c(c2)OCO3)cc1OC	-4	7	-5	6.4*	5.1*
CC1CCCCN1CCCNC(=O)CN1C(=O)c2cccnc2Oc2ccccc21 (configuration not stated)	0	9	-1	0	x
Cc1cccc(C(=O)Nc2cc(Cl)ccc2-n2cncn2)c1[N+](=O)[O-]	0	-2	-5	7.3*	4.8*
CC[n+]1c(/C=C(\C)OC)sc2ccccc21	1	-2	-12	5.8*	5.0*
C/C(=N\Nc1ccc(C(F)(F)F)cc1[N+](=O)[O-])C1CC1	-2	-5	-3	9.2*	8.8*
Cc1cc(NS(=O)(=O)c2ccc(NC(=O)/C=C/c3ccco3)cc2)nc(C)n1	-5	3	-10	6.7*	4.8*
COc1ccc([N+](=O)[O-])cc1/C=N/NC(=O)/C(=C\c1cccs1)NC(=O)c1ccccc1	2	0	-9	3	x
CCCCOCC1CN(CCCC)S(=O)(=O)c2c(cccc2N2CCCCC2)O1 (configuration not stated)	8	-6	x	1	x
O=c1c2ccccc2nc(/C=C/c2ccc(O)cc2)n1CCc1ccccc1	6	7	-4	2	x
Cc1noc(NS(=O)(=O)c2ccc(NC(=O)c3cnc4scc(C)n4c3=O)cc2)c1C	-2	1	-3	5.8*	6.2*
O=C1C(Nc2cccc(O)c2)=C(N2CCCCC2)C(=O)c2ccccc21	16	13	-7	14*	0
Cc1cc(NS(=O)(=O)c2ccc(NC(=O)c3cnc4scc(C)n4c3=O)cc2)nc(C)n1	10	0	-6	6.8*	4
Cc1ccc(N2CC(C(=O)NCCC3=CCCCC3)CC2=O)cc1 (configuration not stated)	-4	13	0	0	x
CN1CCN(c2ncnc3c2ncn3[C@H]2CN(C)C[C@@H](CO)O2)CC1	4	-2	-2	0	x
CC1(C)CC(=O)c2sc(NS(=O)(=O)c3ccc([N+](=O)[O-])cc3)nc2C1	-5	0	-2	6.3*	4
